This is a sample that favours compounds with a hit; in the whole collection about 3.6% have one here.
STAT3 act – increases IL-6 driven STAT3 reporter signal; U3A cells, IL-6 STAT3-luciferase reporter, luminescence; 100% = signal with IL-6 EC80 alone; activation (% of control), % at 5.6 µM; hit rate 0.91% among 190,000; AID 871;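 active = activation above the screen-wide mean of compound activation plus 3 SD, cut at about 130% in these data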;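 note: 0% = background luminescence of wells with medium and substrate only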
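Material: STAT3-luciferase reporter U3A cells. Controls: IL-6-treated wells, 100% activation. Read-out: % activation versus median of IL-6-stimulated wells. Probe or stimulus: IL-6 stimulus at 33 ng/mL final. Timing: compound 1 h, then IL-6 6 h at 37 °C. Signal: reporter luminescence signal.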
Hsp70 act – switches on Hsp70 transcription | HeLa Hsp70 promoter luciferase reporter, luminescence; scaled: vehicle 0, proteasome-inhibitor control 100% | activation, % at 10 µM | hit rate 0.04% among 200,000 | AID 1203;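 active = activation above the mean across all tested compounds plus 3 SD, cutoff set per campaign, cut at about 5.5% in these data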;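 note: 100% = MG132 at 30 µM as the positive control and 0% = DMSO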
HSF1 inh – HSF1 inhibition. NIH3T3-HGL HSE-luciferase, MG132-induced, luminescence 8 h; stronger effect = lower value. activity change, negative = inhibition, % at 7.5 µM (by protocol). hit rate 0.77% among 300,000;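 active = more than half of replicate wells show activity change below -50%, luminescence cut by over half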;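 note: luciferase reports HSF-1 transcriptional activity via heat shock element; 0% = median of DMSO wells and -100% = zero luminescence signal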
PolyA inh – inhibitors of polyadenylation in S. cerevisiae | hit rate 0.02% among 300,000 | AID 1875 | activity score, % at 12 µM | S. cerevisiae SKY197-pL101 polyadenylation reporter, beta-gal luminescence; efflux-impaired pdr1/pdr3 knockout yeast; score 100 = 6 SD above DMSO;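 active = lowest replicate activity score at least 50, where 100 means six control SD above control mean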;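 note: yeast exposed to compound for 9 h at 30 °C; higher score means more reporter readthrough which indicates perturbed polyadenylation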
PERK inhibitor – blocks human PERK kinase. CHO PERK-DD fusion, SEAP luminescence translation reporter. hit rate 0.17% among 220,000. inhibition, % at 5.6 µM;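 active = inhibition above the mean inhibition of all tested compounds plus 3 SD, set separately per screening campaign, cut at about 2.9% in these data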;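 note: PERK kinase domain activated by AP20187 dimerizer at 100 nM; 0% = DMSO with dimerizer and 100% = rapamycin at 8.4 µM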
AHR activator – activators of human aryl hydrocarbon receptor; activation, % at 5 µM; AID 2796; hit rate 2.5% among 320,000; AHR-responsive luciferase reporter cells, luminescence; in the data active = activation above about 47%;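 note: 0% = vehicle wells and 100% = reference agonist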
Target sequence (P35869 whole entry, looked up): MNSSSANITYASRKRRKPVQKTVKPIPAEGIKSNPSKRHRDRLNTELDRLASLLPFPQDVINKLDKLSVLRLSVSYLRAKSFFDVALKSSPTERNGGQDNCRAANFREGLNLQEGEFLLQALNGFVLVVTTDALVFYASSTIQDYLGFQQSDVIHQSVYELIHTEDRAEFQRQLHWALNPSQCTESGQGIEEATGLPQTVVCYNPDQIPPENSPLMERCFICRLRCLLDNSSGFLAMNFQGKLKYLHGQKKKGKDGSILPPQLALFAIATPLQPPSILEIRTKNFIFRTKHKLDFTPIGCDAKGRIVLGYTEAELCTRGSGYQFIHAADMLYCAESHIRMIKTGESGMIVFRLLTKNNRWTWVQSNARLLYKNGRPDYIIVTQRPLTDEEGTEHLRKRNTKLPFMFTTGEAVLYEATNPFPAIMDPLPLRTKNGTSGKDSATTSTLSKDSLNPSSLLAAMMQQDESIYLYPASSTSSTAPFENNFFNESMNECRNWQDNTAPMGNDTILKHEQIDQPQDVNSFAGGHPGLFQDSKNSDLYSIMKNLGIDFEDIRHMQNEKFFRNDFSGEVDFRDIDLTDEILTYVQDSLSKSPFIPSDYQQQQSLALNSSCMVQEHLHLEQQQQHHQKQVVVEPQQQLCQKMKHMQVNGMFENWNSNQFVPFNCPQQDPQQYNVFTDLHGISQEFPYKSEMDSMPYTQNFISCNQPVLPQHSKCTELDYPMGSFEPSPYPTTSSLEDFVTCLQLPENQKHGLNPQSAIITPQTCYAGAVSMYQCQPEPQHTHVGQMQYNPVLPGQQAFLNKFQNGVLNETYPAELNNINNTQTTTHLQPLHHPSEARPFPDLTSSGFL
AHR act cf – human AHR activation, confirmation | shares compounds with AHR activator | human cells, AHR-responsive luciferase reporter, luminescence | activation, % at 9 µM | hit rate 87% among 2,300 | AID 2845; in the data active = activation above about 49%;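 note: HepG2 hepatoma cells carrying a DRE-driven firefly luciferase reporter; 0% = vehicle wells and 100% = reference agonist wells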
PXR act counter – PXR activation, counter-screen for AHR activators; shares compounds with AHR activator; cell-based PXR reporter, luciferase luminescence; activation, % at 11.6 µM; hit rate 88% among 2,300; AID 434939; in the data active = activation above about 11%;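 note: human hepatoma DPX-2 cells expressing full-length human PXR; 0% = DMSO and 100% = reference agonist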
Starred values were filed as active, the others as inactive; u = inconclusive; x = no result shown.

SMILES	STAT3 act	Hsp70 act	HSF1 inh	PolyA inh	PERK inhibitor	AHR activator	AHR act cf	PXR act counter
CCOc1ccccc1NC(=O)CSc1nc2cc(O)ccc2c(=O)n1-c1ccc(OC)c(OC)c1	x	x	15	-2	x	0	x	x
O=c1[nH]c(Sc2ccc([N+](=O)[O-])cc2[N+](=O)[O-])nc2ccccc12	x	x	22	-31	x	88*	41	26*
CCCC(=O)Nc1nnc(S(=O)(=O)N(CC)c2ccccc2)s1	x	x	1	9	x	0	x	x
COc1ccc(C(=O)c2oc3ccccc3c2N)cc1	131	0	7	-4	1	82*	133*	12*
COc1cc(NC(=O)c2ccc(F)cc2)c(OC)cc1NC(=O)CN1CCOCC1	84	0	-3	8	0	33	x	x
Cc1sc2nc(CSc3ccc([N+](=O)[O-])c(C(F)(F)F)c3)[nH]c(=O)c2c1C	105	0	15	-13	1	83*	76*	32*
Cc1ccc(CN2CC(C(=O)N3CCN(c4ccccc4O)CC3)CC2=O)cc1 (stereo unspecified)	x	x	-2	-1	x	6	x	x
COc1ccccc1N(Cc1ccccc1)S(=O)(=O)c1cccc(C(=O)Nc2cccc(C)n2)c1	x	x	2	-1	x	7	x	x
CCCn1c(NC(=O)c2ccco2)nc2ccccc21	92	0	-7	2	0	6	x	x
Cc1cccc(NC(=S)NNC(=O)c2ccccc2OC(F)F)c1	97	0	10	0	1	116*	121*	34*
CN(CC(=O)Nc1ccc(Cl)c(Cl)c1)C(=O)CNC(=O)Cc1ccccc1	x	x	x	x	x	0	x	x
C=CCNc1nc(N2CCCC2)nc2ccccc12	101	0	-6	1	0	84*	35	12*
O=C(Nc1nc(-c2cccs2)cs1)c1ccc(Cl)cc1	92	0	5	-4	1	129*	123*	36*
CC(C)c1ccc(CN(C)C(=O)c2ccc(S(=O)(=O)NCc3ccco3)cc2)cc1	x	x	x	x	x	-1	x	x
c1ccc(-c2nc3ccccc3c3nncn23)cc1	102	0	-59*	-9	-1	97*	123*	20*
CCN(C[C@H]1N[C@@](Cc2ccccc2)(C(=O)OC)[C@H]2C(=O)N(C)C(=O)[C@@H]12)C(C)=O	x	x	x	x	x	-1	x	x
Cc1cccc(CCNc2nc3ccccc3n3nnnc23)c1	92	0	0	10	1	6	x	x
O=C(N/N=C/c1sc(N2CCOCC2)nc1-c1ccccc1)c1ccc(O)cc1	74	0	19	8	1	95*	49*	11*
O=C(COC(=O)CSc1ccc2ccccc2c1Br)NC1CC1	103	0	-2	11	1	-3	x	x
CNc1oc(/C=C/c2ccccc2)nc1C#N	103	0	-4	-6	1	136*	112*	18*
CCN(CC)c1nc(-c2ccccc2)nc2ccccc12	x	x	6	-2	x	108*	78*	91*
CCOC(=O)C1CCN(C(=O)COC(=O)c2ccccc2C(=O)c2ccc(Cl)cc2)CC1	x	x	1	4	x	1	x	x
Cn1c(SCC(=O)NCc2ccc(F)cc2)nc2c([nH]c3ccccc32)c1=O	133*	0	-1	14	0	126*	97*	90*
Cc1c(C(=O)Nc2nnc(C3CC3)s2)oc2ccccc12	x	x	x	x	x	111*	136*	55*
Cn1c(SCC(=O)N/N=C/C=C\c2ccccc2[N+](=O)[O-])nc2ccccc21	87	0	-6	-20	0	108*	55*	81*
SMILES	STAT3 act	Hsp70 act	HSF1 inh	PolyA inh	PERK inhibitor	AHR activator	AHR act cf	PXR act counter
Fc1cc(F)cc(Nc2nc(Cl)nc(NC3CCCC3)n2)c1	x	x	x	x	x	2	x	x
Fc1cccc(/C=N/Nc2nc3ccccc3[nH]2)c1	90	0	3	-3	0	2	x	x
COCCCNc1nc(-c2ccc(Cl)cc2)nc2ccccc12	x	x	-9	-5	x	98*	91*	30*
COc1cc(OC)cc(C(=O)NC2=NCCS2)c1	93	0	-4	9	-1	95*	101*	20*
C/C(=N\Nc1nc2ccccc2s1)c1ccc2c(c1)OCO2	101	0	-2	-1	0	90*	112*	31*
CCOC(=O)C1=C(C)NC(C)=C(C(=O)OCC)C1C(=O)O	96	0	x	x	1	2	x	x
O=c1c2ccccc2nc2oc3ccccc3n12	x	x	17	10	x	95*	93*	17*
Cc1nc(N)sc1C(=O)N/N=C/c1ccc([N+](=O)[O-])cc1	x	x	6	-3	1	29	x	x
COc1nc(Nc2ccc3c(c2)OCO3)nc(OC)n1	x	x	5	12	x	119*	109*	18*
Cc1ccccc1Nc1nc(-c2ccccc2)c(C(=O)Nc2cccnc2)s1	104	0	6	-8	0	81*	57*	65*
Nc1ccc2nn(-c3ccc(F)cc3)nc2c1	x	x	7	-15	x	106*	22	14*
Cc1cc(C)nc(SCc2nnc(SCC(=O)Nc3c(C)cccc3C)o2)n1	97	1	8	25	-1	23	x	x
COc1ccc(NC(=O)c2noc3c2CCC3)cc1	97	0	16	1	-1	-3	x	x
CC(C)CC1(C)NC(=O)N(CC(=O)Nc2ccc3c(c2)CCC3)C1=O (stereo unspecified)	119	0	2	-4	1	10	x	x
CCn1nc(CC(C)C)cc1C(=O)N1CCCC(Nc2ccc(OC)cc2)C1 (stereo unspecified)	x	x	2	-9	x	1	x	x
CNc1ccccc1-c1nc2ccccc2n(C)c1=O	95	-1	x	x	1	113*	107*	41*
COc1ccc(-c2cc3cc(OC)c(OC)cc3c(C)n2)cc1C	x	x	2	-2	-1	96*	58*	29*
COc1ccc(OC)c(S(=O)(=O)N2Cc3ccccc3CC2C(=O)Nc2nccs2)c1 (stereo unspecified)	124	0	x	x	1	84*	60*	135*
Cc1nc(-c2ccc(Cl)cc2)sc1C1(C)CC(c2ccccc2)=NO1 (stereo unspecified)	x	x	-28	-14	x	9	x	x
O=C(NCc1cccnc1)c1cnc2n(c1=O)CCS2	107	0	-5	20	0	13	x	x
CCOC(=O)Nc1c(Cl)n(C)c(=O)n(C)c1=O	x	x	-9	u	1	1	x	x
CCN(CC)c1ccc(S(=O)(=O)N2CCOCC2)cc1NC(=O)CSC(=S)N1CCCC1	x	x	7	-15	x	0	x	x

High-throughput results (PubChem BioAssay)
